Most compounds without a hit are left out; they make up all but 3.1% or so of the library.
TbHK1 inh: T. brucei hexokinase 1 inhibition; recombinant TbHK1, G6PDH-coupled NADH A340; inhibition, % at 10 µM; hit rate 0.11% among 220,000; AID 1430;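 active = inhibition of 50% or more in the single-dose primary screen; inactive = inhibition below 50%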
HKDC1 inhibitor: HKDC1 (human) hexokinase inhibition; hit rate 0.16% among 340,000; inhibition, % at 20 µM; Q2TB90; recombinant HKDC1, G6PDH/diaphorase resazurin coupled fluorescence;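 active = inhibition above about 35% when tested at 20 µM, limit read from the data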
Target sequence (Q2TB90 whole entry, looked up): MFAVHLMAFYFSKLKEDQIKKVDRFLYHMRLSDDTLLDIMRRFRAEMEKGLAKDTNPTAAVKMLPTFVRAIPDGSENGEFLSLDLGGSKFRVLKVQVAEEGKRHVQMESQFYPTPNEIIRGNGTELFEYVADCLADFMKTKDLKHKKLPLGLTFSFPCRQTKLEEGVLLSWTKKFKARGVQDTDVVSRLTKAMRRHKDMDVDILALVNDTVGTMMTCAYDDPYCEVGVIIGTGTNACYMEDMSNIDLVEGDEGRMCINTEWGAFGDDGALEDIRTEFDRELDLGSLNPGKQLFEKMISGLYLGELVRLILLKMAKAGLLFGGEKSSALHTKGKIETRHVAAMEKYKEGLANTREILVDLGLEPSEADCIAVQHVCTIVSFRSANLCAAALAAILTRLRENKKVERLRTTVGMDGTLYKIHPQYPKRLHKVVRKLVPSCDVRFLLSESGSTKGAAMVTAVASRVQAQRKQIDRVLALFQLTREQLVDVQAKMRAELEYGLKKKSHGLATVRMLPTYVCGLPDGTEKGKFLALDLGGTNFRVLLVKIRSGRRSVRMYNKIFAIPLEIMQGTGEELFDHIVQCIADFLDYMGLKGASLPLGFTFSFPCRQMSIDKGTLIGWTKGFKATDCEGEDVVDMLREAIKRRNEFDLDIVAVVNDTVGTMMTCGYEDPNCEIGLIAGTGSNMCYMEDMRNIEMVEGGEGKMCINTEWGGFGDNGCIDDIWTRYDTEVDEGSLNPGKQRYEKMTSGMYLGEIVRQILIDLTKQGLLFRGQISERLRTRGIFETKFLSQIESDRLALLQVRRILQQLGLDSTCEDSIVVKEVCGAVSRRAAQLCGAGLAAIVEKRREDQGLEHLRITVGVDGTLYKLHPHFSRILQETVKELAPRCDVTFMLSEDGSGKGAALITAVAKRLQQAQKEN
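Incubation: 90 min at room temperature in dark / Material: recombinant HKDC1 (HK5) hexokinase enzyme, produced in-house / Quantity: enzyme 5 µg/mL final / Compound: one dose of 20 µM, 1% DMSO / Reagent: glucose and ATP substrates / Buffer or medium: Tris pH 8.0 buffer with MgCl2, Tween-20, BSA, BME / Technique: resorufin fluorescence at 613 nm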
HSF1 inh: HSF1 inhibition; AID 2098; NIH3T3-HGL HSE-luciferase, MG132-induced, luminescence 8 h; active compounds read low; activity change, negative = inhibition, % at 7.5 µM (by protocol); hit rate 0.77% among 300,000;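 active = more than half of replicate wells show activity change below -50%, luminescence cut by over half; inconclusive = some wells, but at most half, below -50%; inactive = no replicate well below -50%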;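 note: luciferase reports HSF-1 transcriptional activity via heat shock element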
HSP90 inh: HSP90 refolding inhibition in rabbit reticulocyte lysate; inhibition, % at 5.6 µM; AID 1789; hit rate 0.91% among 290,000; luciferase refolding luminescence, 3 h;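 active = inhibition above the screen-wide mean plus 3 SD, computed separately per campaign, cut at about 16% in these data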;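 note: inhibitors lower the luminescence because luciferase stays unfolded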
Hsp70 activator: Hsp70 transcriptional activation, primary screen; HeLa Hsp70 promoter luciferase reporter, luminescence; scaled: vehicle 0, proteasome-inhibitor control 100%; activation, % at 10 µM; hit rate 0.04% among 200,000; AID 1203;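 active = activation above the mean across all tested compounds plus 3 SD, cutoff set per campaign, cut at about 5.5% in these data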
HSF-1 act: increases HSF-1 driven luciferase reporter signal. activation, % at 9 µM. hit rate 1.7% among 300,000. AID 504408. NIH3T3-HGL HSF-1 luciferase reporter, MG132, 8 h; 100% = twice DMSO control signal;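 active = mean replicate activation of at least 50% with a set share of replicates each reaching 50%; inconclusive = only one of those two conditions met; inactive = mean below 50% and too few replicates reaching it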
A number is an active result.

Cn1c(=O)c2ncn(CC(=O)N/N=C/C=C/c3ccccc3)c2n(C)c1=O was read as TbHK1 inh inactive, HKDC1 inhibitor inactive, HSF1 inh inactive, HSP90 inh inactive, Hsp70 activator inactive and HSF-1 act 60.
For Brc1ccc(CSc2nnc3ccccn23)cc1 the results were TbHK1 inh inactive, HKDC1 inhibitor inactive, HSF1 inh inactive, HSP90 inh inactive, Hsp70 activator inactive and HSF-1 act 58.
`Cc1noc(C)c1S(=O)(=O)NCc1ccc(CN(C)C)cc1` gave HKDC1 inhibitor inactive.
For Cc1ccc2cc3c(N)c(C(=O)N4CCOCC4)sc3nc2c1 the results were TbHK1 inh inactive, HKDC1 inhibitor inactive, HSF1 inh inactive, HSP90 inh inactive, Hsp70 activator inactive and HSF-1 act 67.
`CCCCOc1ccc(-c2nnc(-c3ccncc3)o2)cc1` gave TbHK1 inh inactive, HKDC1 inhibitor inactive, HSF1 inh inactive, HSP90 inh inactive, Hsp70 activator inactive and HSF-1 act inactive.
Screening COc1ccc(N(C)S(=O)(=O)c2cccc(C(=O)Nc3cccc(C(=O)NC4CC4)c3)c2)cc1 returned HKDC1 inhibitor inactive.
CCCc1cc(=O)[nH]c(SCC(=O)N2c3ccccc3CC2C)n1 (configuration not stated) was read as HKDC1 inhibitor inactive.
`COc1ccc(CCNC(=O)c2cccc(S(=O)(=O)N3CCc4ccccc4C3)c2)cc1` gave HKDC1 inhibitor inactive.
`O=C(Nc1ccc2oc(-c3ccccc3)nc2c1)c1ccco1` gave TbHK1 inh inactive, HKDC1 inhibitor inactive, HSF1 inh inactive, HSP90 inh inactive, Hsp70 activator inactive and HSF-1 act 86.
For CCC(C)N(C(=O)C(F)(F)F)C(C(=O)NC1CCCCC1)c1ccncc1 (configuration not stated) the results were TbHK1 inh inactive, HKDC1 inhibitor inactive, HSF1 inh -52, HSP90 inh inactive, Hsp70 activator inactive and HSF-1 act inactive.
For CCOc1cc(N2CCOCC2)c(OCC)cc1NC(=O)Cc1cccc2ccccc12 the results were TbHK1 inh inactive, HKDC1 inhibitor inactive, HSF1 inh inactive, HSP90 inh inactive, Hsp70 activator inactive and HSF-1 act 121.
For O=C(CC(O)(CC(=O)OCc1ccccc1)C(=O)OCc1ccccc1)OCc1ccccc1 the results were HKDC1 inhibitor inactive.
Screening Cc1cc(OCC(=O)NCCCn2ccnc2)c2c(C)cc(=O)oc2c1 returned HKDC1 inhibitor inactive, HSF1 inh inactive, HSP90 inh inactive and HSF-1 act inactive.
Screening CCOC(=O)c1c(C)nc2c3ccccc3ccn12 returned TbHK1 inh inactive, HKDC1 inhibitor inactive, HSF1 inh inactive, HSP90 inh inactive, Hsp70 activator inactive and HSF-1 act inconclusive.
Screening CN(C(=S)NC(=O)/C=C/c1ccc(F)cc1)C1CCCCC1 returned TbHK1 inh inactive, HKDC1 inhibitor inactive, HSF1 inh inactive, HSP90 inh inactive, Hsp70 activator inactive and HSF-1 act 67.
CCOc1ccccc1NC(=O)CCS(=O)(=O)c1ccc2c(c1)CC(C)N2C(C)=O (configuration not stated) was read as HKDC1 inhibitor inactive, HSF1 inh inactive, HSP90 inh inactive and HSF-1 act inactive.
For O=c1nc2n(c3ncccc13)CCC2 the results were TbHK1 inh inactive, HKDC1 inhibitor inactive, HSF1 inh inactive, HSP90 inh 16, Hsp70 activator inactive and HSF-1 act inactive.
Cc1c(CC(=O)NCC(C)C)c(=O)oc2cc3c(cc12)CCC(C)(C)O3 was read as HKDC1 inhibitor inactive, HSF1 inh inactive, HSP90 inh inactive and HSF-1 act inactive.
`CC(C)c1ccc(C2CC(c3ccc(Br)cc3)=NN2C(N)=S)cc1` (configuration not stated) gave TbHK1 inh inactive, HKDC1 inhibitor inactive, HSF1 inh inactive, HSP90 inh inactive, Hsp70 activator inactive and HSF-1 act 74.
`O=C(Nc1ccccc1)C(=O)Nc1cccnc1` gave TbHK1 inh inactive, HKDC1 inhibitor inactive, HSF1 inh inactive, HSP90 inh 16 and HSF-1 act inactive.
S=C(NCCc1ccccc1)NN=C1CCCCCC1 was read as TbHK1 inh inactive, HKDC1 inhibitor inactive, HSF1 inh inactive, HSP90 inh inactive, Hsp70 activator inactive and HSF-1 act 67.0.
For CC(C)C(OC(=O)c1nsc(Cl)c1Cl)C(=O)NCC1CCCO1 (configuration not stated) the results were HKDC1 inhibitor inactive, HSF1 inh inactive, HSP90 inh inactive and HSF-1 act inactive.
For CC(NC(=O)c1cc2cc(Br)ccc2oc1=N)c1ccccc1 (configuration not stated) the results were HKDC1 inhibitor inactive, HSF1 inh inactive, HSP90 inh inactive and HSF-1 act inactive.
For Cc1cc(=O)n2nc(N3CCCC(C(=O)NC4CCC(C)CC4)C3)sc2n1 (configuration not stated) the results were HKDC1 inhibitor inactive, HSF1 inh inactive, HSP90 inh inactive and HSF-1 act inactive.
`C/C(=N\OCC(=O)Nn1c(=O)[nH]c2ccccc2c1=O)c1cccs1` gave TbHK1 inh inactive, HKDC1 inhibitor inactive, HSF1 inh -58, HSP90 inh inactive, Hsp70 activator inactive and HSF-1 act inactive.
`COc1ccccc1NC(=O)c1ccc(NS(C)(=O)=O)cc1` gave TbHK1 inh inactive, HKDC1 inhibitor inactive, HSF1 inh inactive, HSP90 inh inactive, Hsp70 activator inactive and HSF-1 act inactive.
`O=C1/C(=C\c2ccccc2)CCc2c1[nH]c1ccccc21` gave TbHK1 inh inactive, HKDC1 inhibitor inactive, HSF1 inh inactive, HSP90 inh inactive, Hsp70 activator inactive and HSF-1 act 109.
Cc1c(CC(=O)N[C@@H](C)C(=O)O)c(=O)oc2cc3c(cc12)CCC(C)(C)O3 was read as HKDC1 inhibitor inactive, HSF1 inh inactive, HSP90 inh inactive and HSF-1 act inactive.
Screening CCCc1nc(SCC(=O)Nc2cc(C)on2)c2ccccc2n1 returned TbHK1 inh inactive, HKDC1 inhibitor inactive, HSF1 inh inactive, HSP90 inh inactive, Hsp70 activator inactive and HSF-1 act 106.
Screening CN(CC(=O)Nc1ccccc1Cl)C(=O)COC(=O)c1nc(Cl)c(Cl)c(Cl)c1Cl returned HKDC1 inhibitor inactive, HSF1 inh inactive, HSP90 inh inactive and HSF-1 act inactive.
For N/C(=N\OC(=O)/C=C/c1ccccc1)c1cccnc1 the results were TbHK1 inh inactive, HKDC1 inhibitor inactive, HSF1 inh inactive, HSP90 inh inactive, Hsp70 activator inactive and HSF-1 act inconclusive.
Screening O=C(NCc1cccs1)c1ccc([N+](=O)[O-])cc1Cl returned TbHK1 inh inactive, HKDC1 inhibitor inactive, HSF1 inh -69.5, HSP90 inh inactive, Hsp70 activator inactive and HSF-1 act inactive.
`CCOc1ccc(NC(=O)CN(C)C(=O)c2ccccc2CCc2ccccc2)cc1OCC` gave HKDC1 inhibitor inactive, HSF1 inh inactive and HSF-1 act inactive.
For C#CC(=O)CC1(CN(Cc2ccccc2)C(=O)OC(C)(C)C)CCCCC1 the results were HKDC1 inhibitor inactive.
For CC(=O)OC1COC(OC(C)=O)CO1 (configuration not stated) the results were HKDC1 inhibitor inactive.
